Measurements taken from ChEMBL document CHEMBL4043297, “Synthesis and Structure-Activity Relationships of the Novel Antimalarials 5-Pyridinyl-4(1 H)-Pyridones” (J Med Chem, 2018).
Values after ≈ are worked out from the molar mass of the structure shown.

Key:
[1] = Tmax in CD1 mouse at 8.7 mg/kg administered via oral gavage by LC-MS/MS method; assay type: ADME, organism-based; details: in vivo
Method in brief: (§1)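 Specific pathogen-free female CD1 (Hsd:ICR) mice, 8–10 weeks old, housed in the institutional animal facility. Each compound was given intravenously at a low dose and orally at a higher dose. Vd, clearance, t1/2, Cmax, Tmax, AUC0-t, AUC∞ and %F were derived from plasma exposure after each route.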

Plasmodium falciparum = assay: Antimalarial activity against Plasmodium falciparum 3D7A infected in human RBC after 48 hrs by [3H]-hypoxanthine incorporation assay; assay type: functional
Plasmodium yoelii = assay: Schizontocidal activity against Plasmodium yoelii infected in CD1 mouse administered via oral gavage as qd for 4 days starting 1 hr post infection by YOYO-1 dye-based flow cytometric method; assay type: functional
Method in brief: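 Blood schizontocidal activity was tested in a modified 4-day suppressive test in mice infected with P. yoelii. Four oral doses were given by gavage over four days.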

[2] = Oral bioavailability in CD1 mouse at 8.7 mg/kg administered via gavage by LC-MS/MS method; assay type: ADME, organism-based; details: in vivo; method in brief: as §1
[3] = AUC (0 to t) in CD1 mouse at 8.7 mg/kg administered via oral gavage by LC-MS/MS method; assay type: ADME, organism-based; details: in vivo
Method in brief: (§2)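 Specific pathogen-free female CD1 (Hsd:ICR) mice, 8 to 10 weeks old. Each compound was given as an intravenous dose and an oral dose at the levels listed. Parameters reported: Vd, clearance, t1/2, Cmax, Tmax, AUC0-t, AUC∞ and %F.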

[4] = AUC (infinity) in CD1 mouse at 8.7 mg/kg administered via oral gavage by LC-MS/MS method; assay type: ADME, organism-based; set-up: dose 8.7 mg/kg, route oral, time infinity; details: in vivo; method in brief: as §2
[5] = Clearance in CD1 mouse at 1.45 mg/kg, iv as bolus dose by LC-MS/MS method; assay type: ADME, organism-based; details: in vivo; method in brief: as §2
serum albumin = serum albumin (Homo sapiens, UniProt P02768); assay: Binding affinity to human serum albumin by HPLC method; assay type: ADME; details: read-out: PB (converted)
[6] = Volume of distribution in CD1 mouse at 1.45 mg/kg, iv as bolus dose by LC-MS/MS method; assay type: ADME, organism-based; details: in vivo; method in brief: as §1
[7] = Cmax in CD1 mouse at 8.7 mg/kg administered via oral gavage by LC-MS/MS method; assay type: ADME, organism-based; set-up: dose 8.7 mg/kg, route oral; details: in vivo; method in brief: as §2
[8] = Half life in CD1 mouse at 1.45 mg/kg, iv as bolus dose by LC-MS/MS method; assay type: ADME, organism-based; details: in vivo; method in brief: as §2
[9] = Equilibrium solubility of compound in FeSSIF after 24 hrs by LC-MS method; assay type: physicochemical
[10] = Half life in CD1 mouse at […], iv as bolus dose by LC-MS/MS method; assay type: ADME, organism-based; details: in vivo
[11] = Volume of distribution in CD1 mouse at […], iv as bolus dose by LC-MS/MS method; assay type: ADME, organism-based; details: in vivo
[12] = Clearance in CD1 mouse at […], iv as bolus dose by LC-MS/MS method; assay type: ADME, organism-based; details: in vivo
[13] = Tmax in CD1 mouse at 11.512 mg/kg administered via oral gavage by LC-MS/MS method; assay type: ADME, organism-based; details: in vivo; method in brief: as §1
[14] = AUC (0 to t) in CD1 mouse at 11.512 mg/kg administered via oral gavage by LC-MS/MS method; assay type: ADME, organism-based; details: in vivo; method in brief: as §2
[15] = Cmax in CD1 mouse at 11.512 mg/kg administered via oral gavage by LC-MS/MS method; assay type: ADME, organism-based; set-up: dose 11.512 mg/kg, route oral; details: in vivo, 11.51 mg/kg; method in brief: as §2
[16] = Equilibrium solubility of compound in FaSSIF after 24 hrs by LC-MS method; assay type: physicochemical
[17] = Oral bioavailability in CD1 mouse at 11.512 mg/kg administered via gavage by LC-MS/MS method; assay type: ADME, organism-based; details: in vivo; method in brief: as §2
[18] = AUC (infinity) in CD1 mouse at 11.512 mg/kg administered via oral gavage by LC-MS/MS method; assay type: ADME, organism-based; set-up: dose 11.512 mg/kg, time infinity, route oral; details: in vivo, 11.51 mg/kg; method in brief: as §2

Chain of serum albumin (P02768 whole entry): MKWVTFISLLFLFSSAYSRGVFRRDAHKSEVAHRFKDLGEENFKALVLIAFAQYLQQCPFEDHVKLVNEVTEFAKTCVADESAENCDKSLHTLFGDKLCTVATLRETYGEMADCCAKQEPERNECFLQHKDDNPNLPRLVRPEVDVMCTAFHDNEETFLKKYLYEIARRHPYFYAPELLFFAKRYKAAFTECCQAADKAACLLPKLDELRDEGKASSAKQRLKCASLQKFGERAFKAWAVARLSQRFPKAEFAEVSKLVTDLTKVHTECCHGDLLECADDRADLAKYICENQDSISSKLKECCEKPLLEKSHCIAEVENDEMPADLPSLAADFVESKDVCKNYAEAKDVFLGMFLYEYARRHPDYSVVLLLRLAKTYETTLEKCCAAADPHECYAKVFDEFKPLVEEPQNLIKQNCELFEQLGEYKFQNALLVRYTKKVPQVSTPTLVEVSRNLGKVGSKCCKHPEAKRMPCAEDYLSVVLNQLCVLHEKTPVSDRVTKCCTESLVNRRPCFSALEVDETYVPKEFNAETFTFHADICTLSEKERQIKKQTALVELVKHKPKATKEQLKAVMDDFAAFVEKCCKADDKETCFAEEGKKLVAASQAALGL

Question: For `Cc1[nH]c(CO)c(-c2ccc(-c3ccc(OC(F)(F)F)cc3)nc2)c(=O)c1Cl`, which Tmax [1] is on record?
Answer: 1 h

Question: And the IC50 (Plasmodium falciparum)?
Answer: 34 nM

Question: What about the ED50 (Plasmodium yoelii) of the same molecule?
Answer: 0.4 mg/kg

Question: And the bioavailability [2]?
Answer: 133%

Question: And the AUC(0-t) [3]?
Answer: 110 µg·h/mL

Question: What about the AUC(0-inf) [4] of the same molecule?
Answer: 111 µg·h/mL

Question: What about the clearance [5] of the same molecule?
Answer: 1.76 mL/min/kg

Question: And the fraction unbound (serum albumin)?
Answer: 0.05

Question: And the Vd [6]?
Answer: 1.11 L/kg

Question: And the Cmax [7]?
Answer: 8540 ng/mL

Question: What about the half-life [8] of the same molecule?
Answer: 7.4 h

Question: With `Cc1[nH]c(C)c(-c2ccc(-c3ccc(C(F)(F)F)cc3F)nc2)c(=O)c1Cl` as the molecule, how does the solubility thermodynamic at 24 h [9] read?
Answer: 1.33 µg/mL (≈ 3.35 µM)

Question: And the half-life [10]?
Answer: 33.8 h

Question: What about the Vd [11] of the same molecule?
Answer: 0.75 L/kg

Question: And the IC50 (Plasmodium falciparum)?
Answer: 10 nM

Question: What about the clearance [12] of the same molecule?
Answer: 0.26 mL/min/kg

Question: What about the Tmax [13] of the same molecule?
Answer: 10 h

Question: What about the AUC(0-t) [14] of the same molecule?
Answer: 204 µg·h/mL

Question: And the ED50 (Plasmodium yoelii)?
Answer: 0.08 mg/kg

Question: And the Cmax [15]?
Answer: 6380 ng/mL

Question: What about the solubility thermodynamic at 24 h [16] of the same molecule?
Answer: < 1 µg/mL

Question: And the bioavailability [17]?
Answer: 30%

Question: And the AUC(0-inf) [18]?
Answer: 226 µg·h/mL

Question: What about the fraction unbound (serum albumin) of the same molecule?
Answer: 0.05
